Results reported in paper PMC9540525 (Cancer, 2022).

Legend:
[1] = tested on: progastrin‐releasing peptide [pro‐GRP]; assay: Phase 1 study: serum progastrin-releasing peptide; type: in vivo, human; conditions: dose expansion, NENs
[2] = tested on: advanced or unresectable solid tumors, including NENs and R/R NHL; assay: Phase 1 study CC-90011-ST-001: efficacy; type: in vivo, human
In short: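 Phase 1 open-label multicenter study; adults with advanced NENs or R/R NHL. Test compound given orally once weekly in 28-day cycles (expansion: 60 mg); reductions and interruptions of up to 4 weeks allowed. Investigator-assessed response: RECIST 1.1 (solid tumors), IWG (NHL), PCWG3 (neuroendocrine prostate); FDG PET or PET/CT confirmed CR in FDG-avid tumors. Two-sided 95% Clopper–Pearson CIs; Kaplan–Meier medians.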

COc1ccc(-c2c(-c3ccc(C#N)c(F)c3)nc(N3CCC(N)CC3)n(C)c2=O)cc1F [CC‐90011]
patients in whom pro-GRP levels decreased [1]: 15 of 16
patients with a pro-GRP decrease >30% [1]: 11 of 16
Best overall response: CR ([2]; dose escalation, n = 50): 1 (2.0) no. (%)
Best overall response: NE ([2]; dose escalation, n = 50): 4 (8.0) no. (%)
Best overall response: PD ([2]; dose escalation, n = 50): 22 (44.0) no. (%)
Best overall response: PR ([2]; dose escalation, n = 50): 1 (2.0) no. (%)
Best overall response: SD ([2]; dose escalation, n = 50): 22 (44.0) no. (%)
Best overall response: SD ≥4 months ([2]; dose escalation, n = 50): 8 (16.0) no. (%)
CBR [95% CI] ([2]; dose escalation, n = 50): 20 [10.0–33.7] %
ORR [95% CI] ([2]; dose escalation, n = 50): 4 [0.5–13.7] %
mOS [95% CI] ([2]; dose escalation, n = 50): 7.8 [6.1–20.1] months
mPFS [95% CI] ([2]; dose escalation, n = 50): 3.4 [1.7–3.7] months
patients with NENs with SD lasting ≥6 months / >6 months ([2]; dose escalation, grade ≥2 NENs): seven
treatment cycle in which the patient with CR was still ongoing ([2]; dose escalation, one patient with R/R MZL, as of April 2022): 58 cycle
patients with bronchial NENs with SD after nine or more cycles ([2]; dose expansion): three
Best overall response: CR ([2]; dose expansion, n=19): 0 (0.0) no. (%)
Best overall response: NE ([2]; dose expansion, n=19): 2 (11.0) no. (%)
Best overall response: PD ([2]; dose expansion, n=19): 7 (37.0) no. (%)
Best overall response: PR ([2]; dose expansion, n=19): 0 (0.0) no. (%)
CBR [95% CI] ([2]; dose expansion, n=19): 37 [16.3–61.6] %
ORR [95% CI] ([2]; dose expansion, n=19): 0 [0.0–17.6] %
mOS [95% CI] ([2]; dose expansion, n=19): 15.6 [7.0, NE] months
mPFS [95% CI] ([2]; dose expansion, n=19): 1.8 [1.1–5.4] months
treatment cycle in which the patient with SD was still ongoing ([2]; dose expansion, one patient with bronchial NENs, as of April 2022): 46 cycle
median PFS ([2]; patients with bronchial NENs): 4.6 months
